Measurements collected from several papers.
Protocols differ between the studies behind these lines.
Observed: cell growth or viability

O=C(NCc1ccc(CO)cc1)c1c[nH]c2ccc(Cl)cc12 — IC50 (T24; MTT): 17000 nM
Cc1cc(C)cc(COc2cc3c(cc2OCc2cc(C)cc(C)c2)[C@H]2C[C@](O)(Cc4cn(Cc5ccc(-c6ccccc6)cc5)nn4)C[C@H](C)N2CC3)c1 — IC50 (GES1; MTT; 48 h): 2220 nM
Cc1ccc2nc(Cl)c(C=C3C(=O)Nc4ccccc43)cc2c1 — IC50 (CHO; MTT; 72 h): 80000 nM
CCN(CC)CCCC(C)Nc1cnc(C(=O)Nc2cc(F)cc3cccnc23)cn1 (centres unmarked) — IC50 (Pan02; MTT): 4300 nM
Clc1ccc2c(NCCNCc3ccccn3)ccnc2c1 — IC50 (CHO; MTT): 144000 nM
CN(C)CCOc1cc(NC(=O)c2cc(Cl)cc(C(=O)Nc3cc(OCCN(C)C)c4ccccc4n3)n2)nc2ccccc12 — IC50 (HT-1080; ATP luminescence; 72 h): 2200 nM
CCCCN(Cc1ccc(C(=O)NO)cc1)C(=O)Nc1ccccc1 — IC50 (SUP-B15; ATP luminescence; 72 h): 8660 nM
COc1c(C)c(OS(=O)(=O)c2ccc3ccccc3c2)c(C)c(OS(=O)(=O)c2ccc3ccccc3c2)c1C(=O)/C=C/c1ccccc1 — IC50 (SH-SY5Y; SRB; 72 h): > 50000 nM
NCCCOc1cc(NC(=O)c2cc(OCc3c[nH]nn3)cc(C(=O)Nc3cc(OCCCN)c4ccccc4n3)n2)nc2ccccc12 — IC50 (HT-1080; ATP luminescence; 72 h): 35200 nM
C=CC(=O)Nc1ccc(CCn2cc(C[C@@]3(O)C[C@@H]4c5cc(OCc6cc(C)cc(C)c6)c(OCc6cc(C)cc(C)c6)cc5CCN4[C@@H](C)C3)nn2)cc1 — IC50 (GES1; MTT; 48 h): 730 nM
C#CCOc1cc(C(=O)Nc2cc(OCCCN)c3ccccc3n2)nc(C(=O)Nc2cc(OCCCN)c3ccccc3n2)c1 — IC50 (HT-1080; ATP luminescence; 72 h): 2600 nM
COc1cc(Nc2nccc(-c3cnn4nc(OC)ccc34)n2)cc(C(F)(F)F)c1 — IC50 (A 172; ATP luminescence): 430 nM
CC[C@H]1CN2CCc3cc(OC)c(OC)cc3[C@@H]2C[C@@H]1C[C@H]1NCCc2cc(OC)c(OC)cc21 — IC50 (CHO; MTT): 250 nM
CN1/C(=N/c2ccc(Cl)cc2)c2cc(C(N)=O)nc3c(N)c(Cl)c(N)c1c23 — IC50 (HCC4017): 22900 nM
COc1cccc2c1C(=O)c1c(O)c3c(c(O)c1C2=O)C[C@@](O)(C(=O)CO)C[C@@H]3O[C@H]1C[C@H](N)[C@H](O)[C@H](C)O1 — IC50 (BHK; SRB; 48 h): 36400 nM
NCCOc1cc(C(=O)Nc2cc(OCCN3CCCC3)c3ccccc3n2)nc(C(=O)Nc2cc(OCCN3CCCC3)c3ccccc3n2)c1 — IC50 (HT-1080; ATP luminescence; 72 h): 200 nM
O=[N+]([O-])c1ccc(NC(=S)NN=Cc2ccccn2)cc1 — IC50 (BHK; SRB; 48 h): 54800 nM
C=C(C)C(=O)Nc1ccc(-c2c(-c3ccc(Oc4nccc(C)n4)c(F)c3)c3c(N)ncnc3n2C)cc1 — IC50 (SNU-16; ATP luminescence; 96 h): 3.25 nM
CC(C)C[C@H](NC(=O)[C@H](Cc1ccccc1)NC(=O)c1cnccn1)B(O)O — IC50 (MM.1R; ATP luminescence; 48 h): 8.9 nM
CC(C)C[C@H](NC(=O)[C@H](Cc1ccccc1)NC(=O)c1cnccn1)B(O)O — IC50 (HT-1080; ATP luminescence): 13 nM
NCCCOc1cc(NC(=O)c2cc(Cl)cc(C(=O)Nc3cc(OCCCN)c4ccccc4n3)n2)nc2ccccc12 — IC50 (HT-1080; ATP luminescence; 72 h): 600 nM
CCN1C(=O)N(c2c(F)c(OC)cc(OC)c2F)Cc2cnc3[nH]c(CN4CCOCC4)cc3c21 — IC50 (SNU-16; ATP luminescence; 96 h): 3.38 nM
COc1cc(C(=O)Nc2cc(OCCN3CCCC3)c3ccccc3n2)nc(C(=O)Nc2cc(OCCN3CCCC3)c3ccccc3n2)c1 — IC50 (HT-1080; ATP luminescence; 72 h): 1500 nM
O=C(O)c1ccc(NC(=O)c2cc3cc(Cl)ccc3[nH]2)cc1 — IC50 (T24; MTT): 15000 nM
CN1C(=O)c2cc(C(N)=O)nc3c(N)c(Cl)c(N)c1c23 — IC50 (HCC4017): 15900 nM
CCN1CCN(c2ccc(Nc3cc(N(C)C(=O)Nc4c(Cl)c(OC)cc(OC)c4Cl)ncn3)cc2)CC1 — IC50 (NCI-H716; ATP luminescence; 96 h): 5.76 nM
Oc1ccccc1CN=CCNc1ccnc2cc(Cl)ccc12 — IC50 (CHO; MTT): > 300000 nM
C#CCOc1cc(C(=O)Nc2cc(OCCN)c3ccccc3n2)nc(C(=O)Nc2cc(OCCN)c3ccccc3n2)c1 — IC50 (HT-1080; ATP luminescence; 72 h): 4700 nM
O=C1Nc2ccccc2C1=Cc1cc2ccc(Cl)cc2nc1Cl — IC50 (CHO; MTT; 72 h): 39200 nM
O=C(Nc1cc(OCCN2CCCC2)c2ccccc2n1)c1cc(OCCN2CCCC2)cc(C(=O)Nc2cc(OCCN3CCCC3)c3ccccc3n2)n1 — IC50 (HT-1080; ATP luminescence; 72 h): 2200 nM
COc1cc(OC)c(/C=C/S(=O)(=O)Nc2ccc(OC)c(N)c2)c(OC)c1 — IC50 (NCI-H187; trypan blue; 96 h): 4 nM
CC(=O)O[C@@]12CO[C@@H]1C[C@H](O)[C@@]1(C)C(=O)[C@H](O)C3=C(C)[C@@H](OC(=O)[C@H](O)[C@@H](NC(=O)OC(C)(C)C)c4ccccc4)C[C@@](O)([C@@H](OC(=O)c4ccccc4)[C@H]21)C3(C)C — IC50 (HCC1937; ATP luminescence; 72 h): > 2500 nM
